According to ChEMBL document CHEMBL1148437, “Synthesis, structure-activity relationships, and mechanism of drug resistance of D- and L-beta-3'-fluoro-2',3'-unsaturated-4'-thionucleosides as anti-HIV agents” (J Med Chem, 2004):
pEC50, pIC50: −log10 of the molar value.

Tests used:
PBMC [1] = test: (§1) Anti-HIV activity in Human peripheral blood mononuclear (PBM) cells; type: functional
In short: (§2)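 PHA-stimulated (2-3 days) human PBM cells from healthy seronegative donors, Ficoll-Hypaque isolated; bulk infection 1 h (HIV-1 LAI reference; xxBru clone), 100 TCID50/1×10^7 cells (flask) or 200 TCID50/6×10^5 cells/well; 10-fold serial dilutions; RPMI-1640, 16% FBS, IL-2, DEAE-dextran; 5 days 37 °C; supernatant RT activity (poly(rA)·oligo(dT), 3H-TTP); EC50/EC90 by median effect method.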

[2] = Compounds were evaluated for their potential toxic effect on uninfected […] cells; type: ADME, cell-based; conditions: Chlorocebus sabaeus
In short: (§3)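 Uninfected cells were seeded in 10-fold serial drug dilutions: Vero at 5×10^3, CEM at 2.5×10^3 and PHA-stimulated PBM at 5×10^4 cells/well. Vero were incubated 3 days, CEM 4 days and PBM 5 days, at 37 °C in 5% CO2. MTT was added overnight, followed by solubilization for 5 h and reading at 570 nm. IC50 was derived by the median effect method.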

[3] = Compounds were evaluated for their potential toxic effect on uninfected PHA-stimulated human T-lymphoblastoid cell line (CEM); type: ADME; in short: as §3
[4] = Compounds were evaluated for their potential toxic effect on uninfected PHA-stimulated human Peripheral blood mononuclear (PBM) cells; type: ADME; in short: as §3
PBMC [5] = test: as §1; type: functional, cell-based; in short: as §2
PBMC [6] = test: Antiviral activity against drug-resistant HIV-1 virus (M184v) in Human peripheral blood mononuclear (PBM) cells; type: functional
In short: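 PHA-stimulated (2-3 days) human PBM cells from seronegative donors infected 1 h in bulk with molecular clone HIV-1 M184Vpitt, then cultured with 10-fold serial compound dilutions in IL-2–supplemented RPMI-1640, 5 days, 37 °C, 5% CO2. Supernatant virus pelleted and assayed for RT activity (poly(rA)·oligo(dT), 3H-TTP, 2 h, 37 °C). EC50/EC90 from concentration-response curves by median effect method.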

PBMC [7] = test: Antiviral activity against wild type HIV virus(xxBRU) in Human peripheral blood mononuclear (PBM) cells; type: functional; in short: as §2

Row | Structure (SMILES) | EC90 (PBMC [1]) [µM] | pIC50 [2] | pIC50 [3] | pIC50 [4] | pEC50 (PBMC [5]) | EC90 (PBMC [6]) [µM] | EC90 (PBMC [7]) [µM]
1 | Nc1nc(=O)n([C@H]2C=C(F)[C@@H](CO)S2)cc1F | > 100 | < 4.00 | < 4.00 | < 4.00 | < 4.00 | – | –
2 | Nc1ncnc2c1ncn2[C@H]1C=C(F)[C@@H](CO)S1 | > 100 | < 4.00 | < 4.00 | < 4.00 | < 4.00 | – | –
3 | OC[C@@H]1S[C@H](n2cnc3c(O)ncnc32)C=C1F | > 100 | < 4.00 | < 4.00 | < 4.00 | < 4.00 | – | –
4 | O=c1ccn([C@H]2C=C(F)[C@@H](CO)S2)c(=O)[nH]1 | > 100 | < 4.00 | < 4.00 | < 4.00 | < 4.00 | – | –
5 | Nc1nc(O)c2ncn([C@@H]3C=C(F)[C@H](CO)S3)c2n1 | > 100 | < 4.00 | < 4.00 | < 4.00 | 4.36 | – | –
6 | Cc1cn([C@H]2C=C(F)[C@@H](CO)S2)c(=O)[nH]c1=O | > 100 | < 4.00 | < 4.00 | < 4.00 | < 4.00 | – | –
7 | Nc1ncnc2c1ncn2[C@@H]1C=C(F)[C@H](CO)S1 | 57 | < 4.00 | < 4.00 | < 4.00 | 4.83 | – | –
8 | OC[C@H]1S[C@@H](n2cnc3c(O)ncnc32)C=C1F | > 100 | < 4.00 | < 4.00 | < 4.00 | < 4.00 | – | –
9 | O=c1ccn([C@@H]2C=C(F)[C@H](CO)S2)c(=O)[nH]1 | > 100 | < 4.00 | < 4.00 | < 4.00 | < 4.00 | – | –
10 | Nc1nc(O)c2ncn([C@H]3C=C(F)[C@@H](CO)S3)c2n1 | > 100 | < 4.00 | < 4.00 | < 4.00 | 4.63 | – | –
11 | Nc1ccn([C@@H]2C=C(F)[C@H](CO)S2)c(=O)n1 | 1.7 | < 4.00 | < 4.00 | < 4.00 | 6.89 | > 100 | 1.7
12 | Nc1nc(=O)n([C@@H]2C=C(F)[C@H](CO)S2)cc1F | 0.35 | 4.06 | < 4.00 | < 4.00 | 7.51 | > 100 | 0.35
13 | Cc1cn([C@@H]2C=C(F)[C@H](CO)S2)c(=O)[nH]c1=O | > 100 | < 4.00 | ≤ 4.00 | < 4.00 | < 4.00 | – | –
14 | Nc1ccn([C@H]2C=C(F)[C@@H](CO)S2)c(=O)n1 | > 100 | < 4.00 | < 4.00 | < 4.00 | < 4.00 | – | –
15 | Nc1ccn([C@@H]2CS[C@H](CO)O2)c(=O)n1 [LAMIVUDINE] | – | – | – | – | – | – | 0.08
16 | Cc1cn([C@H]2C[C@H](N=[N+]=[N-])[C@@H](CO)O2)c(=O)[nH]c1=O [ZIDOVUDINE] | 0.01 | 4.54 | 4.84 | < 4.00 | – | 0.003 | 0.01
